Assay results: ChEMBL document CHEMBL1649231, “In vitro activities of panduratin A against clinical Staphylococcus strains” (2009)

Assays:
Type in all cases: functional
[1] = system: Staphylococcus hominis; test: Antimicrobial activity against methicillin-susceptible coagulase-negative Staphylococcus hominis after 24 hrs by broth microdilution method
Summary of the method: (§1)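 Clinical isolates came from blood, body fluids, genital secretions, pus or sputum, identified conventionally or by Vitek. MICs were run by CLSI M7-A6 broth microdilution in Mueller-Hinton broth with 5 × 10^5 CFU/ml inoculum. Agents were twofold serially diluted, starting from 10% DMSO. Drug-free and uninoculated controls were included. Plates were incubated aerobically at 37°C for 24 h; MIC is the lowest concentration giving no visible growth.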

[2] = system: Staphylococcus epidermidis; test: Antimicrobial activity against methicillin-resistant coagulase-negative Staphylococcus epidermidis assessed as resistant isolates after 24 hrs by broth microdilution method
[3] = system: Staphylococcus haemolyticus; test: Antimicrobial activity against methicillin-resistant coagulase-negative Staphylococcus haemolyticus assessed as intermediate resistant isolates after 24 hrs by broth microdilution method
[4] = system: Staphylococcus simulans; test: Antimicrobial activity against methicillin-resistant coagulase-negative Staphylococcus simulans assessed as intermediate resistant isolates after 24 hrs by broth microdilution method
[5] = system: Staphylococcus simulans; test: Antimicrobial activity against methicillin-susceptible coagulase-negative Staphylococcus simulans after 24 hrs by broth microdilution method; summary of the method: as §1
[6] = system: Staphylococcus aureus; test: Antimicrobial activity against methicillin-susceptible Staphylococcus aureus assessed as resistant isolates after 24 hrs by broth microdilution method
[7] = system: Staphylococcus aureus; test: Antimicrobial activity against methicillin-resistant Staphylococcus aureus after 24 hrs by broth microdilution method; summary of the method: as §1
[8] = system: Staphylococcus haemolyticus; test: Antimicrobial activity against methicillin-resistant coagulase-negative Staphylococcus haemolyticus assessed as susceptible isolates after 24 hrs by broth microdilution method
[9] = system: Staphylococcus haemolyticus; test: Antimicrobial activity against methicillin-resistant coagulase-negative Staphylococcus haemolyticus assessed as resistant isolates after 24 hrs by broth microdilution method
[10] = system: Staphylococcus epidermidis; test: Bactericidal activity against methicillin-resistant coagulase-negative Staphylococcus epidermidis after 24 hrs by plate counting method
[11] = system: Staphylococcus simulans; test: Antimicrobial activity against methicillin-susceptible coagulase-negative Staphylococcus simulans assessed as susceptible isolates after 24 hrs by broth microdilution method
Summary of the method: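 Clinical isolates from blood, body fluids, pus, sputum or genital secretions, identified conventionally or by Vitek, were tested alongside ATCC 29213 and ATCC 12228 controls. CLSI M7-A6 broth microdilution in Mueller-Hinton broth used twofold dilutions from a 10% DMSO solution and 5 × 10^5 CFU/ml inoculum. Drug-free and uninoculated wells served as controls; incubation was aerobic at 37°C for 24 h. MIC was the lowest concentration with no visible growth.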

[12] = system: Staphylococcus simulans; test: Bactericidal activity against methicillin-susceptible coagulase-negative Staphylococcus simulans after 24 hrs by plate counting method
Summary of the method: (§2)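 Clinical staphylococcal isolates from patient body fluids, blood, genital secretions, pus or sputum; species by conventional methods or Vitek. Twofold dilutions in Mueller-Hinton broth, inoculum 5 × 10^5 CFU/ml, 37°C aerobic 24 h (CLSI M7-A6 microdilution). About 100 μl from each well without visible growth spread on MHA; 37°C 24 h. MBC = lowest concentration giving no growth on agar.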

[13] = system: Staphylococcus epidermidis; test: Bactericidal activity against methicillin-susceptible coagulase-negative Staphylococcus epidermidis after 24 hrs by plate counting method; summary of the method: as §2
[14] = system: Staphylococcus hominis; test: Antimicrobial activity against methicillin-resistant coagulase-negative Staphylococcus hominis assessed as resistant isolates after 24 hrs by broth microdilution method
[15] = system: Mammaliicoccus sciuri; test: Antimicrobial activity against methicillin-susceptible coagulase-negative Staphylococcus sciuri after 24 hrs by broth microdilution method; summary of the method: as §1
[16] = system: Staphylococcus hominis; test: Antimicrobial activity against methicillin-susceptible coagulase-negative Staphylococcus hominis assessed as intermediate resistant isolates after 24 hrs by broth microdilution method; settings: pooled result: one value given for 5 cell lines, strains, targets or settings
[17] = system: Staphylococcus aureus; test: Antimicrobial activity against methicillin-susceptible Staphylococcus aureus assessed as intermediate resistant isolates after 24 hrs by broth microdilution method
[18] = system: Staphylococcus haemolyticus; test: Bactericidal activity against methicillin-resistant coagulase-negative Staphylococcus haemolyticus after 24 hrs by plate counting method
[19] = system: Mammaliicoccus sciuri; test: Bactericidal activity against methicillin-resistant coagulase-negative Staphylococcus sciuri after 24 hrs by plate counting method; summary of the method: as §2
[20] = system: Staphylococcus aureus; test: Antimicrobial activity against methicillin-susceptible Staphylococcus aureus after 24 hrs by broth microdilution method; summary of the method: as §1
[21] = system: Mammaliicoccus sciuri; test: Antimicrobial activity against methicillin-resistant coagulase-negative Staphylococcus sciuri after 24 hrs by broth microdilution method; summary of the method: as §1
[22] = system: Staphylococcus hominis; test: Antimicrobial activity against methicillin-resistant coagulase-negative Staphylococcus hominis assessed as intermediate resistant isolates after 24 hrs by broth microdilution method
[23] = system: Staphylococcus epidermidis; test: Antimicrobial activity against methicillin-susceptible coagulase-negative Staphylococcus epidermidis assessed as resistant isolates after 24 hrs by broth microdilution method
[24] = system: Mammaliicoccus sciuri; test: Bactericidal activity against methicillin-susceptible coagulase-negative Staphylococcus sciuri after 24 hrs by plate counting method; summary of the method: as §2
[25] = system: Staphylococcus hominis; test: Antimicrobial activity against methicillin-susceptible coagulase-negative Staphylococcus hominis assessed as susceptible isolates after 24 hrs by broth microdilution method
[26] = system: Staphylococcus hominis; test: Antimicrobial activity against methicillin-resistant coagulase-negative Staphylococcus hominis assessed as susceptible isolates after 24 hrs by broth microdilution method
[27] = system: Mammaliicoccus sciuri; test: Antimicrobial activity against methicillin-resistant coagulase-negative Staphylococcus sciuri assessed as susceptible isolates after 24 hrs by broth microdilution method
[28] = system: Staphylococcus simulans; test: Antimicrobial activity against methicillin-susceptible coagulase-negative Staphylococcus simulans assessed as resistant isolates after 24 hrs by broth microdilution method
[29] = system: Staphylococcus simulans; test: Bactericidal activity against methicillin-resistant coagulase-negative Staphylococcus simulans after 24 hrs by plate counting method; summary of the method: as §2
[30] = system: Staphylococcus aureus; test: Antimicrobial activity against methicillin-resistant Staphylococcus aureus assessed as intermediate resistant isolates after 24 hrs by broth microdilution method
[31] = system: Mammaliicoccus sciuri; test: Antimicrobial activity against methicillin-susceptible coagulase-negative Staphylococcus sciuri assessed as resistant isolates after 24 hrs by broth microdilution method
[32] = system: Staphylococcus haemolyticus; test: Antimicrobial activity against methicillin-susceptible coagulase-negative Staphylococcus haemolyticus after 24 hrs by broth microdilution method; summary of the method: as §1
[33] = system: Staphylococcus aureus; test: Bactericidal activity against methicillin-susceptible Staphylococcus aureus after 24 hrs by plate counting method; summary of the method: as §2
[34] = system: Staphylococcus epidermidis; test: Antimicrobial activity against methicillin-resistant coagulase-negative Staphylococcus epidermidis assessed as susceptible isolates after 24 hrs by broth microdilution method
[35] = system: Staphylococcus simulans; test: Antimicrobial activity against methicillin-resistant coagulase-negative Staphylococcus simulans assessed as susceptible isolates after 24 hrs by broth microdilution method
[36] = system: Staphylococcus simulans; test: Antimicrobial activity against methicillin-resistant coagulase-negative Staphylococcus simulans assessed as resistant isolates after 24 hrs by broth microdilution method
[37] = Staphylococcus epidermidis, 24 h

C[C@H]1COc2c(N3CCN(C)CC3)c(F)cc3c(=O)c(C(=O)O)cn1c23.C[C@H]1COc2c(N3CCN(C)CC3)c(F)cc3c(=O)c(C(=O)O)cn1c23.O [LEVOFLOXACIN]
MIC [1]: 0.25 µg/mL
MIC50 [1]: 0.25 µg/mL
MIC90 [1]: 0.5 µg/mL
Activity [2]: 59%
Activity [3]: 15%
Activity [4]: 15%
MIC [5]: 0.25 µg/mL
MIC50 [5]: 0.25 µg/mL
MIC90 [5]: 0.5 µg/mL
Activity [6]: 15%
MIC50 [7]: 8 µg/mL
MIC90 [7]: 128 µg/mL
Activity [8]: 26%
Activity [9]: 59%
MBC50 [10]: 4 µg/mL
MBC90 [10]: 16 µg/mL
MBC [10, 37]: 0.5 µg/mL
Activity [11]: 96%
MBC50 [12]: 1 µg/mL
MBC90 [12]: 4 µg/mL
MBC ([12]; Staphylococcus simulans, 24 h): 0.5 µg/mL
MBC50 [13]: 1 µg/mL
MBC90 [13]: 4 µg/mL
MBC [13, 37]: 0.5 µg/mL
Activity [14]: 59%
MIC [15]: 0.25 µg/mL
MIC50 [15]: 0.25 µg/mL
MIC90 [15]: 0.5 µg/mL
Activity [16]: 0%
Activity [17]: 4%
MBC50 [18]: 4 µg/mL
MBC90 [18]: 16 µg/mL
MBC ([18]; Staphylococcus haemolyticus, 24 h): 0.5 µg/mL
MBC50 [19]: 4 µg/mL
MBC90 [19]: 16 µg/mL
MBC ([19]; Mammaliicoccus sciuri, 24 h): 0.5 µg/mL
MIC [20]: 0.125 µg/mL
MIC50 [20]: 0.125 µg/mL
MIC90 [20]: 8 µg/mL
MIC [21]: 0.25 µg/mL
MIC50 [21]: 0.25 µg/mL
MIC90 [21]: 4 µg/mL
Activity [22]: 15%
Activity [23]: 4%
MBC50 [24]: 1 µg/mL
MBC90 [24]: 4 µg/mL
MBC ([24]; Mammaliicoccus sciuri, 24 h): 0.5 µg/mL
Activity [25]: 96%
Activity [26]: 26%
Activity [27]: 15%
Activity [28]: 4%
MBC50 [29]: 4 µg/mL
MBC90 [29]: 16 µg/mL
MBC ([29]; Staphylococcus simulans, 24 h): 0.5 µg/mL
Activity [30]: 0%
Activity [31]: 4%
MIC [32]: 0.25 µg/mL
MIC50 [32]: 0.25 µg/mL
MIC90 [32]: 0.5 µg/mL
MBC50 [33]: 1 µg/mL
MBC90 [33]: 8 µg/mL
MBC ([33]; Staphylococcus aureus, 24 h): 0.125 µg/mL
Activity [34]: 26%
Activity [35]: 15%
Activity [36]: 59%
